In brackets after ≈: the same amount, converted by molar mass.
Columns and labels:
[1] = system: Staphylococcus aureus; assay: Antimicrobial activity against Staphylococcus aureus isogenic forms expressing gyrA S84L and parC S80F mutant by agar dilution method; type: functional
Procedure, shortened: (§1)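 MIC (μg/mL) on otherwise isogenic derivatives of S. aureus ATCC 29213 that carry the rifamycin-resistance allele rpoB H481Y and/or the quinolone-resistance alleles parC S80F and gyrA S84L. The wild-type parent is the reference strain. MICs were determined both by agar dilution and by broth dilution, tested side by side on the same panel.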

[2] = system: Staphylococcus aureus; assay: Antimicrobial activity against Staphylococcus aureus isogenic forms expressing gyrA S84L mutant by broth dilution method; type: functional; procedure, shortened: as §1
[3] = Inhibition of wild type Staphylococcus aureus RNA polymerase assessed as reduction in RNA product formation
[4] = Inhibition of RIF-resistant Staphylococcus aureus RNA polymerase RpoB H481Y mutant assessed as reduction in RNA product formation
[5] = system: Staphylococcus aureus; assay: Antimicrobial activity against wild type Staphylococcus aureus by agar dilution method; type: functional; procedure, shortened: as §1
[6] = system: Staphylococcus aureus; assay: Antimicrobial activity against Staphylococcus aureus isogenic forms expressing gyrA S84L mutant by agar dilution method; type: functional; procedure, shortened: as §1
[7] = system: Staphylococcus aureus; assay: Antimicrobial activity against wild type Staphylococcus aureus by broth dilution method; type: functional; procedure, shortened: as §1
[8] = system: Staphylococcus aureus; assay: Antimicrobial activity against Staphylococcus aureus isogenic forms expressing parC S80F mutant by agar dilution method; type: functional; procedure, shortened: as §1
[9] = system: Staphylococcus aureus; assay: Antimicrobial activity against Staphylococcus aureus isogenic forms expressing parC S80F mutant by broth dilution method; type: functional; procedure, shortened: as §1
[10] = system: Staphylococcus aureus; assay: Antimicrobial activity against Staphylococcus aureus isogenic forms expressing gyrA S84L and parC S80F mutant by broth dilution method; type: functional; procedure, shortened: as §1
[11] = system: Staphylococcus aureus; assay: Antimicrobial activity against Staphylococcus aureus isogenic forms expressing rpoB H481Y mutant by agar dilution method; type: functional; procedure, shortened: as §1
[12] = system: Staphylococcus aureus; assay: Antimicrobial activity against Staphylococcus aureus isogenic forms expressing rpoB H481Y mutant by broth dilution method; type: functional; procedure, shortened: as §1
[13] = system: Staphylococcus aureus; assay: Antimicrobial activity against Staphylococcus aureus isogenic forms expressing rpoB H481Y and gyrA S84L mutant by agar dilution method; type: functional; procedure, shortened: as §1
[14] = system: Staphylococcus aureus; assay: Antimicrobial activity against Staphylococcus aureus isogenic forms expressing rpoB H481Y and gyrA S84L mutant by broth dilution method; type: functional; procedure, shortened: as §1
[15] = system: Staphylococcus aureus; assay: Antimicrobial activity against Staphylococcus aureus isogenic forms expressing rpoB H481Y and parC S80F mutant by agar dilution method; type: functional; procedure, shortened: as §1
[16] = system: Staphylococcus aureus; assay: Antimicrobial activity against Staphylococcus aureus isogenic forms expressing rpoB H481Y and parC S80F mutant by broth dilution method; type: functional; procedure, shortened: as §1
[17] = system: Staphylococcus aureus; assay: Antimicrobial activity against Staphylococcus aureus isogenic forms expressing rpoB H481Y/gyrA S84L/parC S80F mutant by agar dilution method; type: functional; procedure, shortened: as §1
[18] = system: Staphylococcus aureus; assay: Antimicrobial activity against Staphylococcus aureus isogenic forms expressing rpoB H481Y/gyrA S84L/parC S80F mutant by broth dilution method; type: functional; procedure, shortened: as §1
[19] = system: Staphylococcus aureus; assay: Antimicrobial activity against methicillin-sensitive Staphylococcus aureus clinical isolates by broth dilution method; type: functional
[20] = system: Staphylococcus aureus; assay: Antimicrobial activity against methicillin-resistant Staphylococcus aureus clinical isolates by broth dilution method; type: functional
[21] = system: Staphylococcus epidermidis; assay: Antimicrobial activity against methicillin-sensitive Staphylococcus epidermidis clinical isolates by broth dilution method; type: functional
[22] = system: Staphylococcus epidermidis; assay: Antimicrobial activity against methicillin-resistant Staphylococcus epidermidis clinical isolates by broth dilution method; type: functional; details: Staphylococcus epidermidis
[23] = system: Streptococcus pyogenes; assay: Antimicrobial activity against Streptococcus pyogenes clinical isolates by broth dilution method; type: functional
[24] = system: Streptococcus agalactiae; assay: Antimicrobial activity against Streptococcus agalactiae clinical isolates by broth dilution method; type: functional
[25] = system: Streptococcus pneumoniae; assay: Antimicrobial activity against Streptococcus pneumoniae clinical isolates by broth dilution method; type: functional
[26] = system: Staphylococcus aureus; assay: Bactericidal activity against methicillin-sensitive Staphylococcus aureus 29213 infected in mouse macrophages assessed as induction of bacterial kill at 4 ug/ml in presence of 4 ug/ml rifampin after 24 hrs; type: functional
[27] = Half life in iv dosed mouse plasma; type: ADME, organism-based
[28] = Half life in iv dosed rat plasma; type: ADME, organism-based
[29] = Half life in iv dosed rabbit plasma; type: ADME, organism-based, Oryctolagus cuniculus
[30] = Half life in iv dosed dog plasma; type: ADME, organism-based, Canis lupus familiaris
[31] = Plasma clearance in iv dosed rat; type: ADME, organism-based
[32] = Plasma clearance in iv dosed rabbit; type: ADME, organism-based, Oryctolagus cuniculus
[33] = Plasma clearance in iv dosed dog; type: ADME, organism-based, Canis lupus familiaris
[34] = system: Staphylococcus aureus; assay: Antimicrobial activity against methicillin-sensitive Staphylococcus aureus infected in mouse skin abscess model; type: functional
[35] = system: Staphylococcus epidermidis; assay: Antimicrobial activity against Staphylococcus epidermidis infected in mouse skin abscess model; type: functional
[36] = system: Streptococcus pyogenes; assay: Antimicrobial activity against Streptococcus pyogenes infected in mouse skin abscess model; type: functional
[37] = system: Staphylococcus epidermidis; assay: Antimicrobial activity against Staphylococcus epidermidis infected in rat central venous catheter infection model assessed as reduction in bacterial load; type: functional
[38] = system: Streptococcus pyogenes; assay: Antimicrobial activity against Streptococcus pyogenes infected in rat central venous catheter infection model assessed as reduction in bacterial load; type: functional
[39] = system: Staphylococcus aureus; assay: Antimicrobial activity against methicillin-sensitive Staphylococcus aureus infected in rat central venous catheter infection model assessed as reduction in bacterial load; type: functional
[40] = system: Staphylococcus aureus; assay: Antimicrobial activity against Staphylococcus aureus infected in rat […] model assessed as reduction in bacterial load in granuloma pouch fluid at 5 to 25 mg/kg, iv administered as single dose; type: functional
[41] = system: Staphylococcus aureus; assay: Antimicrobial activity against methicillin-resistant Staphylococcus aureus 67-0; type: functional
[42] = system: Staphylococcus aureus; assay: Bactericidal activity against methicillin-resistant Staphylococcus aureus 67-0; type: functional
[43] = target: Topoisomerase IV (Staphylococcus aureus) (UniProt P0C1U9+P0C1S7)
[44] = target: DNA gyrase (Staphylococcus aureus) (UniProt P0A0K8+P20831)
[45] = system: Staphylococcus aureus
[46] = target: DNA topoisomerase 2-alpha (Homo sapiens) (UniProt P11388)
[47] = Volume of distribution in iv dosed dog; details: in vivo
[48] = Volume of distribution in iv dosed dog; details: in vivo; remark: listed apart in the source
[49] = system: Staphylococcus aureus; assay: Antimicrobial activity against Staphylococcus aureus ATCC 29213 assessed as mutation preventive concentration
[50] = system: Staphylococcus aureus; assay: […] activity against Staphylococcus aureus ATCC 29213 assessed as induction of bacterial kill at […] in presence of 1 ug/ml rifampin after 24 hrs
[51] = system: Staphylococcus aureus; assay: Antimicrobial activity against Staphylococcus aureus isogenic forms expressing gyrA S84L mutant; type: functional
[52] = system: Staphylococcus aureus; assay: Antimicrobial activity against wild type Staphylococcus aureus; type: functional
[53] = system: Staphylococcus aureus; assay: Antimicrobial activity against Staphylococcus aureus isogenic forms expressing parC S80F mutant; type: functional; procedure, shortened: as §1
[54] = system: Staphylococcus aureus; assay: Antimicrobial activity against Staphylococcus aureus isogenic forms expressing gyrA S84L and parC S80F mutant; type: functional; procedure, shortened: as §1
[55] = system: Staphylococcus aureus; assay: Antimicrobial activity against Staphylococcus aureus isogenic forms expressing rpoB H481Y mutant; type: functional
[56] = system: Staphylococcus aureus; assay: Antimicrobial activity against Staphylococcus aureus isogenic forms expressing rpoB H481Y and gyrA S84L mutant; type: functional
[57] = system: Staphylococcus aureus; assay: Antimicrobial activity against Staphylococcus aureus isogenic forms expressing rpoB H481Y and parC S80F mutant; type: functional; procedure, shortened: as §1
[58] = system: Staphylococcus aureus; assay: Antimicrobial activity against Staphylococcus aureus isogenic forms expressing rpoB H481Y/gyrA S84L/parC S80F mutant; type: functional; procedure, shortened: as §1

In the case of `CO[C@H]1/C=C/O[C@@]2(C)Oc3c(C)c(O)c4c(O)c(c(/C=N/N5CCC(N(C)C6([C@@H]7CCN(c8c(F)cn9c(=O)c(C(=O)O)cc(C%10CC%10)c9c8C)C7)CC6)CC5)c(O)c4c3C2=O)NC(=O)/C(C)=C\C=C\[C@H](C)[C@H](O)[C@@H](C)[C@@H](O)[C@@H](C)[C@H](OC(C)=O)[C@@H]1C`, the MIC [1] is reported as 0.008 µg/mL (≈ 0.00664 µM), the MIC [2] is reported as 0.015 µg/mL (≈ 0.0124 µM) and the IC50 [3] is reported as 34 nM. For the same compound, the IC50 [4] was over 25000 nM, the MIC [5] was 0.008 µg/mL (≈ 0.00664 µM) and the MIC [6] was 0.008 µg/mL (≈ 0.00664 µM). The MIC [7] was 0.015 µg/mL (≈ 0.0124 µM), the MIC [8] was 0.008 µg/mL (≈ 0.00664 µM) and the MIC [9] was 0.015 µg/mL (≈ 0.0124 µM). For the same compound, the MIC [10] was 0.015 µg/mL (≈ 0.0124 µM), the MIC [11] was 0.06 µg/mL (≈ 0.0498 µM) and the MIC [12] was 0.12 µg/mL (≈ 0.0996 µM). The MIC [13] was 0.12 µg/mL (≈ 0.0996 µM), the MIC [14] was 0.5 µg/mL (≈ 0.415 µM) and the MIC [15] was 0.06 µg/mL (≈ 0.0498 µM). The MIC [16] was 0.25 µg/mL (≈ 0.207 µM), the MIC [17] was 0.25 µg/mL (≈ 0.207 µM) and the MIC [18] was 2 µg/mL (≈ 1.66 µM). The MIC50 [19] was 0.008 µg/mL (≈ 0.00664 µM), the MIC90 [19] was 0.015 µg/mL (≈ 0.0124 µM) and the MIC50 [20] was 0.015 µg/mL (≈ 0.0124 µM). The MIC90 [20] was 0.015 µg/mL (≈ 0.0124 µM), the MIC50 [21] was at most 0.008 µg/mL and the MIC90 [21] was 0.008 µg/mL (≈ 0.00664 µM). The MIC50 [22] was 0.008 µg/mL (≈ 0.00664 µM), the MIC90 [22] was 0.5 µg/mL (≈ 0.415 µM) and the MIC [23] was 0.008 to 0.12 µg/mL (≈ 0.00664 to 0.0996 µM). It also gave an MIC50 [23] of 0.03 µg/mL (≈ 0.0249 µM), an MIC90 [23] of 0.12 µg/mL (≈ 0.0996 µM) and an MIC [24] of 0.06 to 2 µg/mL (≈ 0.0498 to 1.66 µM). For the same compound, the MIC50 [24] was 0.12 µg/mL (≈ 0.0996 µM), the MIC90 [24] was 0.25 µg/mL (≈ 0.207 µM) and the MIC [25] was 0.06 to 0.25 µg/mL (≈ 0.0498 to 0.207 µM). The MIC50 [25] was 0.12 µg/mL (≈ 0.0996 µM), the MIC90 [25] was 0.12 µg/mL (≈ 0.0996 µM) and the Activity [26] was over 99.9%. For the same compound, the half-life [27] was 0.4 to 4.1 h, the half-life [28] was 0.4 to 4.1 h and the half-life [29] was 0.4 to 4.1 h. It also gave a half-life [30] of 1.6 to 11.7 h, a clearance [31] of 1.17 to 6 mL/min/kg and a clearance [32] of 1.17 to 6 mL/min/kg. For the same compound, the clearance [33] was 0.167 to 1.33 mL/min/kg, the ED50 [34] was 1.4 to 3.8 mg/kg and the ED50 [35] was 4.8 to 10.7 mg/kg. It also gave an ED50 [36] of 4.8 to 10.7 mg/kg, an Activity [37] of over 3.1 log10CFU and an Activity [38] of over 3.1 log10CFU. For the same compound, the Activity [39] was 2.8 - 3.4 log10CFU, the Activity [40] was 1 - 3.4 log10CFU and the MIC [41] was 0.008 µg/mL (≈ 0.00664 µM). For the same compound, the MBC [42] was 0.5 µg/mL (≈ 0.415 µM), the CC50 [43] was 1700 nM and the CC50 [44] was 1500 nM. It also gave a CC50 [45] of 2700 nM, a CC50 [46] of over 150000 nM and a Vd [47] of 0.09 to 0.17 L/kg. For the same compound, the Vd [48] was 0.09 to 0.17 L/kg, the Activity [49] was 0.12 µg/mL and the Activity [50] was “>=99.9%”.

With `C[C@H]1COc2c(N3CCN(C)CC3)c(F)cc3c(=O)c(C(=O)O)cn1c23.C[C@H]1COc2c(N3CCN(C)CC3)c(F)cc3c(=O)c(C(=O)O)cn1c23.O` [LEVOFLOXACIN] the MIC [51] was 0.25 µg/mL, the MIC [52] was 0.25 µg/mL and the MIC [53] was 1 µg/mL. It also gave an MIC [54] of 8 µg/mL, an MIC [55] of 0.25 µg/mL and an MIC [56] of 0.25 µg/mL. For the same compound, the MIC [57] was 1 µg/mL, the MIC [58] was 8 µg/mL and the MIC [41] was 2 µg/mL. For the same compound, the MBC [42] was 2 µg/mL.

Work on `CN[C@H](CC(C)C)C(=O)N[C@H]1C(=O)N[C@@H](CC(N)=O)C(=O)N[C@H]2C(=O)N[C@H]3C(=O)N[C@H](C(=O)N[C@H](C(=O)O)c4cc(O)cc(O)c4-c4cc3ccc4O)[C@H](O)c3ccc(c(Cl)c3)Oc3cc2cc(c3O[C@@H]2O[C@H](CO)[C@@H](O)[C@H](O)[C@H]2O[C@H]2C[C@](C)(N)[C@H](O)[C@H](C)O2)Oc2ccc(cc2Cl)[C@H]1O` [VANCOMYCIN] yielded an MIC [41] of 1 µg/mL (≈ 0.69 µM) and an MBC [42] of 1 µg/mL (≈ 0.69 µM).

Source: ChEMBL document CHEMBL4425125, “Development of a Dual-Acting Antibacterial Agent (TNP-2092) for the Treatment of Persistent Bacterial Infections” (J Med Chem, 2016)
